Hsp70 activator: transcriptional activators of Hsp70. AID 1203. HeLa Hsp70 promoter luciferase reporter, luminescence; scaled: vehicle 0, proteasome-inhibitor control 100%. activation, % at 10 µM. 0.04% of 200,000 active;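 active = activation above the mean across all tested compounds plus 3 SD, cutoff set per campaign, cut at about 5.5% in these data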;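 also: 100% = MG132 at 30 µM as the positive control and 0% = DMSO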
HSF1 inhib: HSF1 inhibition. NIH3T3-HGL HSE-luciferase, MG132-induced, luminescence 8 h; active compounds read low. activity change, negative = inhibition, % at 7.5 µM (by protocol). 0.77% of 300,000 active. AID 2098;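 active = more than half of replicate wells show activity change below -50%, luminescence cut by over half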;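 also: luciferase reports HSF-1 transcriptional activity via heat shock element; 0% = median of DMSO wells and -100% = zero luminescence signal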
Tb hexokinase: blocks Trypanosoma brucei hexokinase 1 activity | recombinant TbHK1, G6PDH-coupled NADH A340 | inhibition, % at 10 µM | 0.11% of 220,000 active | AID 1430;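 active = inhibition of 50% or more in the single-dose primary screen; inactive = inhibition below 50%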
HSF-1 act: increases HSF-1 driven luciferase reporter signal | AID 504408 | activation, % at 9 µM | 1.7% of 300,000 active | NIH3T3-HGL HSF-1 luciferase reporter, MG132, 8 h; 100% = twice DMSO control signal;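 active = mean replicate activation of at least 50% with a set share of replicates each reaching 50%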;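 also: 0% = median of the neutral control wells and 100% = twice that signal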
HSP90 refold inh: blocks HSP90-mediated luciferase refolding in reticulocyte lysate. Rabbit reticulocyte lysate, luciferase refolding luminescence, 3 h. inhibition, % at 5.6 µM. 0.91% of 290,000 active. AID 1789;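 active = inhibition above the screen-wide mean plus 3 SD, computed separately per campaign, cut at about 16% in these data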;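 also: 0% = DMSO wells and 100% = 60 µM geldanamycin wells; inhibitors lower the luminescence because luciferase stays unfolded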
HKDC1 inhibitor: inhibitors of human hexokinase HKDC1 | Q2TB90 | recombinant HKDC1, G6PDH/diaphorase resazurin coupled fluorescence | inhibition, % at 20 µM | 0.16% of 340,000 active;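 active = inhibition above about 35% when tested at 20 µM, limit read from the data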;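 also: plate controls were DMSO wells with enzyme for no effect and DMSO wells lacking enzyme for full effect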
Target sequence (Q2TB90 whole entry, looked up): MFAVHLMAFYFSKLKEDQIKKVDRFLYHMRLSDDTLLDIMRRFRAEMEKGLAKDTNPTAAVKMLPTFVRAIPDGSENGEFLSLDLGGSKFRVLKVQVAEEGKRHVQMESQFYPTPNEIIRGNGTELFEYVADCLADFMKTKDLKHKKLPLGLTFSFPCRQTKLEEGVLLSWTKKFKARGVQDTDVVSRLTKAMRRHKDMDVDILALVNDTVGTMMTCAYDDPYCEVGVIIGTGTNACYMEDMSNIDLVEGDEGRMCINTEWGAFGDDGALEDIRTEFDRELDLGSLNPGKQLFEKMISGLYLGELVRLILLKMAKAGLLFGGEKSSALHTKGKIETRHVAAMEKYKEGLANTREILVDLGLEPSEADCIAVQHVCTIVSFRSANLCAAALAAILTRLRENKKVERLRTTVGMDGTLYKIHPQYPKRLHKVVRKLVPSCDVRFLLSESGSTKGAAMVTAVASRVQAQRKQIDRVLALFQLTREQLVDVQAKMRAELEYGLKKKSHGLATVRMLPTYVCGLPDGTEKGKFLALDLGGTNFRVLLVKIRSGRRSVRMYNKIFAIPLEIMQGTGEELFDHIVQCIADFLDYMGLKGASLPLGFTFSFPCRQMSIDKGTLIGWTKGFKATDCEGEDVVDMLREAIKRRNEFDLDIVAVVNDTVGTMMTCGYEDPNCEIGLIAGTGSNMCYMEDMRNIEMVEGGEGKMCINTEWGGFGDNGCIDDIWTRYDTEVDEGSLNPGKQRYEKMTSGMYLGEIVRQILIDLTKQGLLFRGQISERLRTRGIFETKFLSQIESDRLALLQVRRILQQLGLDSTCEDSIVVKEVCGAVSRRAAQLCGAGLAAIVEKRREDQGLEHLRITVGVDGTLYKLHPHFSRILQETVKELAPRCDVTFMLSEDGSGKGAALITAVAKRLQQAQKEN
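Test system: HK5 enzyme. Quantity: 5 µg/mL HK5 final. Reagent: glucose and ATP substrates. Schedule: 90 min reaction incubation at room temperature, dark. Technique: resazurin-to-resorufin fluorescence via G6PDH and diaphorase coupling, 525/613 nm. Control set: DMSO wells with and without enzyme mix.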
* = called active by the depositor; ? = inconclusive; · = not tested or not shown. Hits are enriched below; roughly 3.1% of the tested compounds scored in any of these assays.

SMILES | Hsp70 activator | HSF1 inhib | Tb hexokinase | HSF-1 act | HSP90 refold inh | HKDC1 inhibitor
O=C(N/N=C/C(Cl)=C/c1ccccc1)c1ccccc1F | · | 32.7 | · | 76.0* | -5.2 | -2.0
Cc1noc(/C=C/c2ccco2)c1S(=O)(=O)N1CCC(C(=O)NCc2ccco2)CC1 | -0.2 | -72.3* | -51.7 | -78.4 | 5.6 | 0.3
O=C(O)c1cc2cc(F)ccc2[nH]1 | 0.1 | -64.3* | 0.2 | -72.2 | -3.7 | -3.4
Cc1cc(S(=O)(=O)N2CCCC2)ccc1OCC(=O)NCc1ccccc1 | · | -77.2* | · | -83.1 | 4.1 | -6.1
CC(C)(C)OC(=O)N1CCC[C@H]1C(=O)N/N=C/c1ccc2nccnc2c1 | · | -7.3 | -29.9 | -5.6 | 0.4 | 1.8
Clc1ccc2nc(N3CCN(c4ccccc4)CC3)sc2c1 | 0.2 | 39.9 | -11.8 | ? | 0.4 | -1.8
Cc1cc(/C=C2\Cc3ccccc3C2=O)c(C)n1-c1ccccc1 | -0.1 | -74.6* | -10.2 | -74.3 | 6.1 | 2.1
CCCN(CC(=O)Nc1ccccc1OC)C(=O)CCC(=O)c1ccc(OCC)cc1 | · | · | · | · | · | -0.4
O=C(Nc1nc2c(s1)CCc1ccccc1-2)c1cccs1 | 0.0 | 48.1 | -1.7 | 57.5* | 0.3 | 12.3
CCN1C(=O)[C@H]2[C@@H](c3ccc(Cl)cc3)N3C(=O)CN(CC4CC4)C(=O)[C@@]3(Cc3ccccc3)[C@H]2C1=O | · | -1.8 | · | -5.7 | -4.6 | -6.1
N/C(Cc1ccc([N+](=O)[O-])cc1)=N\OC(=O)c1ccccc1F | -0.3 | 49.5 | -8.8 | 65.7* | -0.4 | -1.4
Cc1ccc(S(=O)(=O)N2CCCCC2CCNC(=O)C(=O)NCC2CCCO2)cc1 (centres undefined) | · | -1.7 | · | 1.4 | · | -4.0
OC(COc1ccc2ccccc2c1Br)Cn1cnc(-c2ccccc2)c1 (centres undefined) | -0.6 | -81.7* | -20.0 | -85.1 | 1.4 | 2.5
Cn1c(CN2CCN(c3ccc(Cl)cc3)CC2)nc2ccccc21 | 0.0 | 21.7 | -1.5 | 63.8* | -1.1 | -5.2
CCOC(=O)/C=C(\C)Nc1cc(C)nn1-c1ccccc1 | 0.0 | 31.1 | -0.2 | 53.9* | 4.4 | -1.5
Cc1cccc(N2CC(C(=O)Nc3ccc(S(=O)(=O)N4CCCCC4)cc3)CC2=O)c1C (centres undefined) | · | 0.4 | · | 1.9 | 0.1 | 6.8
O=C(Cc1ccccc1)N/N=C/c1cc(Br)cc(Br)c1O | · | -1.8 | · | 8.1 | 16.2* | -15.9
COC(=O)Cc1ccc(NC(=O)c2ccc(C)c(C)c2)cc1 | 0.1 | 38.8 | 3.6 | 70.7* | -4.1 | -4.2
Cc1scc(C(=O)NCc2ccco2)c1-c1ccccc1 | 0.3 | 28.3 | 10.9 | 63.5* | 2.7 | 17.2
Cc1ccc(S(=O)(=O)CCC(=O)OCCOc2cccc(Br)c2)cc1 | · | · | · | · | · | 1.4
Cc1ccc(Nc2c(-c3ccco3)nc3ccccn23)cc1 | -0.2 | 23.3 | -16.7 | 42.8 | -0.3 | -11.4
COc1ccc(-c2cc(-c3cc(C)ccc3O)[nH]n2)cc1 | 0.0 | 251.8 | 9.8 | 264.5* | -1.5 | 2.0
OCCNCc1c(OCc2ccc(Cl)cc2)ccc2ccccc12 | · | 26.2 | · | 62.2* | 4.0 | -3.8
CC(C)c1ccc(NC(=O)COC(=O)c2cc(=O)[nH]c3ccccc23)cc1 | · | · | · | · | · | -2.1
Clc1ccc(-c2cccs2)nn1 | -0.4 | -7.2 | -1.6 | -16.9 | -0.1 | -7.6
SMILES | Hsp70 activator | HSF1 inhib | Tb hexokinase | HSF-1 act | HSP90 refold inh | HKDC1 inhibitor
C=CCNc1nnnc2c1sc1nc(N3CCOCC3)c3c(c12)CCCC3 | · | -68.4* | -30.8 | -74.5 | -1.2 | 3.5
CCOC(=O)Nc1ccc(C(=O)Oc2ccccc2)c(O)c1 | 0.2 | 42.1 | 10.3 | 68.0* | 0.5 | -0.9
COc1ccc(-c2noc(CCC(=O)NCCc3ccccc3)n2)cc1 | · | -1.2 | · | 7.8 | 0.7 | -4.7
CCOc1cc2c(cc1OCC)C(c1ccc(F)cc1)NCC2 (centres undefined) | · | -2.0 | · | 2.7 | · | -6.2
COc1ccc(NC(=O)Nc2ccc3c(c2)CC(=O)N([C@H](C)CO)C[C@@H](C)[C@H](CN(C)C(=O)Nc2ccccc2)O3)cc1 | · | · | · | · | · | -3.0
O=C(N/N=C/C=C/c1ccccc1[N+](=O)[O-])c1cccs1 | -0.3 | -8.4 | -35.3 | -32.7 | -4.4 | -4.7
COc1cccc(-c2cc(C(=O)N3CCCCCC3)no2)c1 | 0.4 | 7.2 | 5.9 | 12.6 | 14.5 | 1.1
O=C(Cc1cccs1)Nc1nc2ccccc2s1 | -0.1 | 44.7 | 5.1 | 65.5* | -5.2 | -4.3
c1coc(CNc2nc3ccccc3s2)c1 | · | 30.1 | · | 79.8* | 12.3 | 1.6
O=C(N/N=C/c1cc([N+](=O)[O-])ccc1Cl)c1cc(-c2ccccc2)nc2ccccc12 | · | 3.0 | -12.2 | 8.6 | -1.1 | -7.9
COc1ccc(-n2nc(C(=O)NCC(=O)NCCN(C)C)c3ccccc3c2=O)c(OC)c1 | · | -4.3 | · | -18.6 | -4.4 | -0.9
CCc1ccc(C(=O)NC2CCCCC2)s1 | -0.1 | 25.7 | -9.6 | 54.0* | -0.7 | 0.6
CC(C)(O)CC[C@H](OC(=O)c1ccccc1)[C@](C)(O)[C@H]1CC[C@@]2(O)C3=CC(=O)[C@@H]4C[C@@H](O)[C@H](O)C[C@]4(C)C3CC[C@]12C (some centres undefined) | · | -9.3 | · | -17.1 | -2.8 | -6.1
COc1ccc(-c2cc(C(=O)N3CCCCCC3)no2)cc1 | · | 25.3 | · | 59.7* | 10.1 | -6.5
C[C@@H]1CN([C@H](C)CO)C(=O)c2cc(NS(=O)(=O)c3cn(C)cn3)ccc2O[C@H]1CN(C)C(=O)Nc1ccccc1 | · | · | · | · | · | -2.2
O=C1c2cccnc2C(=O)N1Cc1ccc(S(=O)(=O)N2CCOc3ccccc32)cc1 | · | -4.9 | · | 3.3 | -1.6 | -0.2
Cc1ccc(OCC(=O)Nc2ccon2)c([N+](=O)[O-])c1 | · | 17.6 | · | 28.7 | 5.8 | -4.8
Cc1cc(C)c(S(=O)(=O)Nc2cccc(/C=C/C(=O)O)c2)c(C)c1 | -0.2 | 41.1 | 29.8 | 82.6* | -6.1 | 2.3
O=c1[nH]cc(-c2ccccc2)c(=O)[nH]1 | · | -18.4 | -9.7 | -18.7 | -2.4 | -2.6
Cn1c(=O)c2c(SCC(=O)N3CCCC3)nc(CC(C)(C)C)nc2n(C)c1=O | · | -0.5 | · | 2.5 | -0.2 | 2.2
COc1ccc(Cc2nnc(NC(=O)Nc3ccccc3F)s2)cc1OC | · | 8.5 | · | -7.7 | -1.4 | -0.5
N#C/C(=C\C=C\c1ccccc1[N+](=O)[O-])C(=O)NC1CCCCC1 | 1.4 | 34.1 | -16.9 | 81.7* | 0.6 | 9.7
CN1CCSc2ccc(C(=O)Nc3ccc(Cl)cc3)cc21 | · | 79.7 | -14.0 | 122.4* | -4.2 | -1.7
O=C(C#Cc1ccccc1)Nc1ccc(F)cc1 | · | 31.6 | · | 41.4 | -7.4 | 0.3
CCN(Cc1ccc2c(c1)OCO2)C(=O)/C=C/c1cccc(Br)c1 | · | -73.9* | · | -79.7 | -5.0 | 3.7
CCOC(=O)c1ccc2nc(NC(=O)c3ccco3)sc2c1 | -0.2 | 27.9 | -19.2 | 69.4* | 3.1 | 3.4
Cc1ccc(-c2cc(N)n3nc(-c4ccc(C)cc4)cc3n2)cc1 | -0.2 | 3.5 | -18.6 | 17.7 | 1.8 | -4.5
CC(NC(=O)Cn1nc(C(=O)O)c2ccccc2c1=O)c1ccccc1 (centres undefined) | 0.2 | 25.3 | 2.0 | 52.4* | -0.3 | -6.1
CCn1cc(C(=O)NN)c(=O)c2cc(F)c(N3CCCCC3)cc21 | · | 3.7 | · | 2.4 | -1.4 | -2.2

Assay outcomes: PubChem BioAssay, several laboratories
